Legend:
hERG (KCNH2) [1] = target: T1, hERG (KCNH2) (Homo sapiens, UniProt Q12809); assay: Inhibition of hERG expressed in CHO cells at […] by rubidium efflux assay; type: toxicity, cell-based; conditions: CHO cells that express hERG
[2] = target: Melanin-concentrating hormone receptor 1 (Homo sapiens, UniProt Q99705); assay: Displacement of [125I]MCH from MCHR1 expressed in CHO cells; type: cell-based
Procedure, shortened: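 Human MCH R1, CHO cell membranes (0.1 mg/mL) on SPA beads (1 mg/mL). Buffer: 25 mM HEPES, 10 mM MgCl2, 5 mM MnCl2, 0.1% BSA, pH 7.4. Incubation 2–4 h at room temperature, scintillation count. Ki by non-linear regression; mean ± range of two determinations, each in quadruplicate.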

hERG (KCNH2) [3] = target: T1, hERG (KCNH2); assay: Inhibition of hERG expressed in CHO cells at 5 ug/mL by rubidium efflux assay; type: toxicity, cell-based; conditions: CHO cells that express hERG
Procedure, shortened: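 hERG-CHO cells plated 24 h, then loaded 3 h in HEPES-buffered saline with 5.4 mM RbCl. Compound added and equilibrated 30 min at 37 °C. Cells washed three times in Rb-free saline (5.4 mM KCl), then depolarized 5 min with 45.4 mM KCl.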

Melanin-concentrating hormone receptor 1, sequence (Q99705 whole entry): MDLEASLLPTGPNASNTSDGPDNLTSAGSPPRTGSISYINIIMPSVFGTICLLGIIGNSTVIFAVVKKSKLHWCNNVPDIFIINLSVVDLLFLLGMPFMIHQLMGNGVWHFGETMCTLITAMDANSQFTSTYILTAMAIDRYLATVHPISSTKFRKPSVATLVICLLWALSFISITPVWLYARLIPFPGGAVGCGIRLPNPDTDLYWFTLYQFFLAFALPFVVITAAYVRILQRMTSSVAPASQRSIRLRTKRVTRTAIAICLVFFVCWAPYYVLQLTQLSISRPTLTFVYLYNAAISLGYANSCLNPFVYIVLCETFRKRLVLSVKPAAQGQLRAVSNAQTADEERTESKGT
T1 sequence (Q12809 whole entry): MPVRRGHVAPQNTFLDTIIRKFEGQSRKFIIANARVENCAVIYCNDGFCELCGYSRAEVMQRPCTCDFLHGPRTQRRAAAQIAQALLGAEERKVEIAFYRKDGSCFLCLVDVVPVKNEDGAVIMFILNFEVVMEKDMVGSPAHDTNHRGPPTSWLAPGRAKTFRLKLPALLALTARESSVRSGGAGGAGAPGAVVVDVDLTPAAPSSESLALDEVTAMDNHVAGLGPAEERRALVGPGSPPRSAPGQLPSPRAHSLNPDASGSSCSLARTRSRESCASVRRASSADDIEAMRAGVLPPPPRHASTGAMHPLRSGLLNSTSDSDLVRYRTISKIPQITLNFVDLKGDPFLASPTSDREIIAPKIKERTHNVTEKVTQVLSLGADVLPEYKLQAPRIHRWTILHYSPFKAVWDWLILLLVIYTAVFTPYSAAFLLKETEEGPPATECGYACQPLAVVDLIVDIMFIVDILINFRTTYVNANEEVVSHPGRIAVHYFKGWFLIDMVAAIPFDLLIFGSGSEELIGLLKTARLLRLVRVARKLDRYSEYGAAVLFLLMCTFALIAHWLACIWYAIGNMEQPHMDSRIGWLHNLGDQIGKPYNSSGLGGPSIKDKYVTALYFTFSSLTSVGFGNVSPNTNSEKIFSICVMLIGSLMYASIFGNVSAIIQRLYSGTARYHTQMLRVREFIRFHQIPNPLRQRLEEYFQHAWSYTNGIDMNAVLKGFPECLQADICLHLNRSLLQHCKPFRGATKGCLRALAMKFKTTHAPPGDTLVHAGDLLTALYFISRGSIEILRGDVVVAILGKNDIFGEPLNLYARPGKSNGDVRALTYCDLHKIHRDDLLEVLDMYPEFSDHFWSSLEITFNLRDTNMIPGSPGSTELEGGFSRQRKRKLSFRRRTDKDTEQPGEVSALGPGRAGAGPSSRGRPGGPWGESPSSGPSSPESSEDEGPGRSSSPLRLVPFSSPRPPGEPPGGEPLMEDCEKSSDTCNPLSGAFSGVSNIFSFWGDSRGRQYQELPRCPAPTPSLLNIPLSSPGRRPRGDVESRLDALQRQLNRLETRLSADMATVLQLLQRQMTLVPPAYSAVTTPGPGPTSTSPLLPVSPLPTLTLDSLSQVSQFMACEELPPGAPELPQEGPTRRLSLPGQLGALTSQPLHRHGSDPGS

| Compound | inhibition at […] (hERG (KCNH2) [1]) | Ki [2] | inhibition at 5 ug/mL (hERG (KCNH2) [3]) |
| --- | --- | --- | --- |
| CS(=O)(=O)N1CCC[C@H]1CN(C(=O)Nc1ccc(F)c(Cl)c1)[C@@H]1CC[C@]2(c3cccc(C#N)c3)CC2C1 (stereo not given in full) | 32% | 559 nM | 13% |
| CS(=O)(=O)N1CCC(CN(C(=O)Nc2ccc(F)c(Cl)c2)[C@@H]2CC[C@]3(c4cccc(C#N)c4)CC3C2)CC1 (stereo not given in full) | 6% | 7.2 nM | 24% |
| Cc1ccc(NC(=O)N(CCN2CC[C@@H](O)C2)[C@@H]2CC[C@]3(c4cccc(C#N)c4)CC3C2)cc1F (stereo not given in full) | – | 48 nM | – |
| CC(=O)N1CCC(CN(C(=O)Nc2ccc(F)c(Cl)c2)[C@@H]2CC[C@]3(c4cccc(C#N)c4)CC3C2)CC1 (stereo not given in full) | 32% | 312 nM | 37% |
| N#Cc1cccc([C@]23CC[C@@H](N(CCN4CC[C@@H](O)C4)C(=O)Nc4ccc5c(c4)OCO5)CC2C3)c1 (stereo not given in full) | – | 134 nM | – |
| CC(C)N(CCN(C(=O)Nc1ccc(F)c(F)c1)[C@@H]1CC[C@]2(c3ccccc3)CC2C1)C(C)C (stereo not given in full) | – | 92 nM | – |
| Cc1cc(C)cc(NC(=O)N(CCN2CC[C@@H](O)C2)[C@@H]2CC[C@]3(c4cccc(C#N)c4)CC3C2)c1 (stereo not given in full) | – | 539 nM | – |
| CS(=O)(=O)N1CCCCC1CN(C(=O)Nc1ccc(F)c(Cl)c1)[C@@H]1CC[C@]2(c3cccc(C#N)c3)CC2C1 (stereo not given in full) | 31% | 295 nM | 3% |
| O=C(Nc1ccc(F)c(Cl)c1)N(CCN1CCCC1)C1CC=C(c2ccco2)CC1 (stereo not given) | – | 117 nM | – |
| N#Cc1cccc([C@]23CC[C@@H](N(CCN4CC[C@@H](O)C4)C(=O)Nc4cccc(Br)c4)CC2C3)c1 (stereo not given in full) | – | 34 nM | – |
| O=C(Nc1ccc(F)c(Cl)c1)N(CCN1CCCC1)C1CC=C(c2cc3ccccc3o2)CC1 (stereo not given) | – | 316 nM | – |
| CC(C)N(CCN(C(=O)Nc1cc(Cl)nc(Cl)c1)[C@@H]1CC[C@]2(c3cccc(C#N)c3)CC2C1)C(C)C (stereo in doubt; 13) | – | 2.4 nM | 59% |
| N#Cc1cccc([C@]23CC[C@@H](N(CCN4CC[C@@H](O)C4)C(=O)Nc4ccccc4F)CC2C3)c1 (stereo not given in full) | – | 1880 nM | – |
| N#Cc1ncc(C2=CCC(N(CCN3CCCC3)C(=O)Nc3ccc(F)c(Cl)c3)CC2)s1 (stereo not given) | – | 57 nM | – |
| CC(C)N(CCN(C(=O)Nc1ccc(F)c(Cl)c1)[C@@H]1CC[C@]2(c3cccc(CO)c3)CC2C1)C(C)C (stereo not given in full) | 43% | 48 nM | 67% |
| N#Cc1cccc([C@]23CC[C@@H](N(CCN4CCC(O)CC4)C(=O)Nc4ccc(F)c(Cl)c4)CC2C3)c1 (stereo not given in full) | – | 22 nM | – |
| CC(C)N(CCN(C(=O)Nc1ccc(F)c(F)c1)[C@@H]1CC[C@]2(c3cccc(C#N)c3)CC2C1)C(C)C (stereo not given in full) | – | 2.8 nM | – |
| CC(=O)NC1CCN(CCN(C(=O)Nc2ccc(F)c(Cl)c2)[C@@H]2CC[C@]3(c4cccc(C#N)c4)CC3C2)C1 (stereo not given in full) | – | 23 nM | – |
| O=C(Nc1ccc(F)c(Cl)c1)N(CCN1CCCC1)C1CC=C(c2cncnc2)CC1 (stereo not given) | – | 147 nM | 85% |

| Compound | inhibition at […] (hERG (KCNH2) [1]) | Ki [2] | inhibition at 5 ug/mL (hERG (KCNH2) [3]) |
| --- | --- | --- | --- |
| CCN(CCO)CCN(C(=O)Nc1ccc(F)c(Cl)c1)[C@@H]1CC[C@]2(c3cccc(C#N)c3)CC2C1 (stereo not given in full) | – | 11 nM | – |
| CC(C)N(CCN(C(=O)Nc1cc(Cl)nc(Cl)c1)[C@@H]1CC[C@]2(c3cccc(C#N)c3)CC2C1)C(C)C (stereo in doubt; 6j) | – | 2 nM | – |
| CC(C)N(CCN(C(=O)Nc1cc(F)cc(F)c1)[C@@H]1CC[C@]2(c3cccc(C#N)c3)CC2C1)C(C)C (stereo not given in full) | – | 4.5 nM | – |
| CNC(=O)N1CCC(CN(C(=O)Nc2ccc(F)c(C(F)(F)F)c2)[C@@H]2CC[C@]3(c4cccc(C#N)c4)CC3C2)CC1 (stereo not given in full) | 14% | 181 nM | 18% |
| N#Cc1cccc([C@]23CC[C@@H](N(CCN4CC[C@@H](O)C4)C(=O)Nc4ccc(F)c(F)c4)CC2C3)c1 (stereo not given in full) | – | 20 nM | – |
| CS(=O)(=O)N1CCC(CCN(C(=O)Nc2ccc(F)c(C(F)(F)F)c2)[C@@H]2CC[C@]3(c4cccc(C#N)c4)CC3C2)CC1 (stereo not given in full) | 18% | 80 nM | 20% |
| N#Cc1cccc([C@]23CC[C@@H](N(CCN4CC[C@@H](O)C4)C(=O)Nc4cccc(Cl)c4)CC2C3)c1 (stereo not given in full) | – | 27 nM | – |
| O=C(Nc1ccc(F)c(Cl)c1)N(CCN1CCCC1)C1CC=C(c2ccc[nH]2)CC1 (stereo not given) | – | 1970 nM | – |
| COC(=O)c1cccc([C@]23CC[C@@H](N(CCN(C(C)C)C(C)C)C(=O)Nc4ccc(F)c(F)c4)CC2C3)c1 (stereo not given in full) | 57% | – | 85% |
| CCN(CC)Cc1cccc([C@]23CC[C@@H](N(CCN(C(C)C)C(C)C)C(=O)Nc4ccc(F)c(Cl)c4)CC2C3)c1 (stereo not given in full) | 15% | 46 nM | 30% |
| CCO/N=C/c1cccc([C@]23CC[C@@H](N(CCN(C(C)C)C(C)C)C(=O)Nc4ccc(F)c(Cl)c4)CC2C3)c1 (stereo not given in full) | – | 29 nM | – |
| CC(C)N(CCN(C(=O)Nc1cccc(Br)c1)[C@@H]1CC[C@]2(c3cccc(C#N)c3)CC2C1)C(C)C (stereo not given in full) | – | 5.7 nM | – |
| N#Cc1cccc(NC(=O)N(CCN2CC[C@@H](O)C2)[C@@H]2CC[C@]3(c4cccc(C#N)c4)CC3C2)c1 (stereo not given in full) | – | 92 nM | – |
| CC1CCCCN1CCN(C(=O)Nc1ccc(F)c(Cl)c1)[C@@H]1CC[C@]2(c3cccc(C#N)c3)CC2C1 (stereo not given in full) | – | 15 nM | – |
| N#Cc1cccc([C@]23CC[C@@H](N(CCN4CC[C@@H](O)C4)C(=O)NC4CCCCC4)CC2C3)c1 (stereo not given in full) | – | 2210 nM | – |
| CS(=O)(=O)N1CCC(CN(C(=O)Nc2ccc(F)c(F)c2)[C@@H]2CC[C@]3(c4cccc(C#N)c4)CC3C2)CC1 (stereo not given in full) | 15% | 5.4 nM | 34% |
| CN(C)Cc1ncc(C2=CCC(N(CCN3CCCC3)C(=O)Nc3ccc(F)c(Cl)c3)CC2)s1 (stereo not given) | – | 648 nM | – |
| N#Cc1cccc([C@]23CC[C@@H](N(CCN4CCOCC4)C(=O)Nc4ccc(F)c(Cl)c4)CC2C3)c1 (stereo not given in full) | – | 53 nM | – |
| CC1CCCN1CCN(C(=O)Nc1ccc(F)c(Cl)c1)[C@@H]1CC[C@]2(c3cccc(C#N)c3)CC2C1 (stereo not given in full) | – | 16 nM | – |

| Compound | inhibition at […] (hERG (KCNH2) [1]) | Ki [2] | inhibition at 5 ug/mL (hERG (KCNH2) [3]) |
| --- | --- | --- | --- |
| CS(=O)(=O)N1CCCC(CN(C(=O)Nc2ccc(F)c(Cl)c2)[C@@H]2CC[C@]3(c4cccc(C#N)c4)CC3C2)C1 (stereo not given in full) | 3% | 211 nM | 9% |
| N#Cc1cccc([C@]23CC[C@@H](N(CCN4CC[C@@H](O)C4)C(=O)Nc4cccc(F)c4)CC2C3)c1 (stereo not given in full) | – | 20 nM | – |
| CCS(=O)(=O)N1CCC(CN(C(=O)Nc2ccc(F)c(F)c2)[C@@H]2CC[C@]3(c4cccc(C#N)c4)CC3C2)CC1 (stereo not given in full) | 25% | 21 nM | 59% |
| N#Cc1cccc([C@]23CC[C@@H](N(CCN4CC[C@@H](O)C4)C(=O)Nc4ccc(F)cc4)CC2C3)c1 (stereo not given in full) | – | 54 nM | – |
| N#Cc1cccc([C@]23CC[C@@H](N(CCN4CC[C@@H](O)C4)C(=O)Nc4cc(F)cc(F)c4)CC2C3)c1 (stereo not given in full) | – | 15 nM | – |
| N#Cc1cccc([C@]23CC[C@@H](N(CCN4CC[C@@H](O)C4)C(=O)Nc4ccccc4)CC2C3)c1 (stereo not given in full) | – | 132 nM | – |
| CC(C)N(CCN(C(=O)Nc1cccc(C#N)c1)[C@@H]1CC[C@]2(c3cccc(C#N)c3)CC2C1)C(C)C (stereo not given in full) | – | 7.6 nM | – |
| CC(C)N(CCN(C(=O)Nc1ccc(F)c(F)c1)[C@@H]1CC[C@]2(c3cccc(Br)c3)CC2C1)C(C)C (stereo not given in full) | – | 7.8 nM | – |
| CC(C)N(CCN(C(=O)Nc1cccc(F)c1)[C@@H]1CC[C@]2(c3cccc(C#N)c3)CC2C1)C(C)C (stereo not given in full) | – | 2.1 nM | – |
| CC(C)N(CCN(C(=O)Nc1cccc([N+](=O)[O-])c1)[C@@H]1CC[C@]2(c3cccc(C#N)c3)CC2C1)C(C)C (stereo not given in full) | – | 2.7 nM | – |
| O=Cc1ccc(C2=CCC(N(CCN3CCCC3)C(=O)Nc3ccc(F)c(Cl)c3)CC2)o1 (stereo not given) | – | 51 nM | 47% |
| N#Cc1cccc([C@]23CC[C@@H](N(CCN4CCCC(CO)C4)C(=O)Nc4ccc(F)c(Cl)c4)CC2C3)c1 (stereo not given in full) | – | 15 nM | – |
| N#Cc1cccc([C@]23CC[C@@H](N(CCN4CC[C@@H](O)C4)C(=O)Nc4cccc([N+](=O)[O-])c4)CC2C3)c1 (stereo not given in full) | – | 60 nM | – |
| CC(C)N(CCN(C(=O)Nc1ccc(F)cc1)[C@@H]1CC[C@]2(c3cccc(C#N)c3)CC2C1)C(C)C (stereo not given in full) | – | 10.4 nM | – |
| N#Cc1cccc([C@]23CC[C@@H](N(CC4CCN(C5CCOCC5)CC4)C(=O)Nc4ccc(F)c(Cl)c4)CC2C3)c1 (stereo not given in full) | 75% | – | 91% |
| Cc1ccc(C2=CCC(N(CCN3CCCC3)C(=O)Nc3ccc(F)c(Cl)c3)CC2)s1 (stereo not given) | – | 85 nM | 12% |
| CC(C)N(CCN(C(=O)Nc1cccc(Cl)c1)[C@@H]1CC[C@]2(c3cccc(C#N)c3)CC2C1)C(C)C (stereo not given in full) | – | 6 nM | – |
| N#Cc1cccc([C@]23CC[C@@H](N(CCN4CCCCCC4)C(=O)Nc4ccc(F)c(Cl)c4)CC2C3)c1 (stereo not given in full) | – | 15 nM | – |
| COc1cccc(NC(=O)N(CCN2CC[C@@H](O)C2)[C@@H]2CC[C@]3(c4cccc(C#N)c4)CC3C2)c1 (stereo not given in full) | – | 373 nM | – |

From ChEMBL document CHEMBL1143739, “SAR study of bicyclo[4.1.0]heptanes as melanin-concentrating hormone receptor R1 antagonists: taming hERG” (Bioorg Med Chem, 2007)
